{
  "source": "ChEMBL document CHEMBL4052615",
  "about": "“Discovery of 4-amino-3-arylsulfoquinolines, a novel non-acetylenic chemotype of metabotropic glutamate 5 (mGlu5) receptor negative allosteric modulators” (Eur J Med Chem, 2017)",
  "data": [
    {"biological_target": "Metabotropic glutamate receptor 5 (Homo sapiens, UniProt P41594)", "sequence (P41594 21-1212 limits assumed)": "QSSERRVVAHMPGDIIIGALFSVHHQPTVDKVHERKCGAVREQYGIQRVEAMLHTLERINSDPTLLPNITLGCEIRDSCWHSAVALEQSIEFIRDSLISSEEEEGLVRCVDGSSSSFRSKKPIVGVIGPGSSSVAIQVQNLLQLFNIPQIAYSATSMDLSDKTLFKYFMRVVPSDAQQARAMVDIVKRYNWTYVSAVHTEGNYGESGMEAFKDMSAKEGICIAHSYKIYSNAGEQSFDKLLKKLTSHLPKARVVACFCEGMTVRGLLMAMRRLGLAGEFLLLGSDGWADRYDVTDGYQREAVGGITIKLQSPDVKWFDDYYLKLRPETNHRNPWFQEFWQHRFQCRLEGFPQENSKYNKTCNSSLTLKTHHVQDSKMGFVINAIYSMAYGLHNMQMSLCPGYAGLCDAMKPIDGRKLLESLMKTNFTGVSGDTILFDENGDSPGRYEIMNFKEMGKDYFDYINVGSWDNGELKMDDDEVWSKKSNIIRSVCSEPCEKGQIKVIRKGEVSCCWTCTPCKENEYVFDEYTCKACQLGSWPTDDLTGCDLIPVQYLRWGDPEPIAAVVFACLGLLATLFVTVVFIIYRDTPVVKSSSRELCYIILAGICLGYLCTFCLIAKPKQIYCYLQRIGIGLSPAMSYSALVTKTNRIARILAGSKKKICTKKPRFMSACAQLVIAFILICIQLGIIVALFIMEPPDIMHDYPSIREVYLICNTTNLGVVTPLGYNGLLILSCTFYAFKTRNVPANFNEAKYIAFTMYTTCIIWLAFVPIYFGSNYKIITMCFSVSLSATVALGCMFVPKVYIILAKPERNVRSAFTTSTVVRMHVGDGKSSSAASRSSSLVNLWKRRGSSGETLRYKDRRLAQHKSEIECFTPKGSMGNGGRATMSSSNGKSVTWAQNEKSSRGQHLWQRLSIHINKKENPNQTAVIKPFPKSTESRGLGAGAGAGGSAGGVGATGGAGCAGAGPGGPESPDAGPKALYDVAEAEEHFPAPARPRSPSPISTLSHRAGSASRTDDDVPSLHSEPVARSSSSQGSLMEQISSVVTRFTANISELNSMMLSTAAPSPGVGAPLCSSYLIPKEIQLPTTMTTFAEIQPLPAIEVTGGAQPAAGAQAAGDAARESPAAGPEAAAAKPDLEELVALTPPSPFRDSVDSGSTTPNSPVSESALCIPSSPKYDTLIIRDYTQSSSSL", "assay": "Displacement of [3H]M-MPEP from mGluR5 (unknown origin) at 1 uM measured after 60 mins relative to control", "method_in_brief": "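Rat cerebrocortical membranes or membranes from A18 cells expressing human mGlu5a, incubated with [³H]M-MPEP and test compound at 1 µM in 50 mM Tris pH 7.6 with 2 mM MgCl₂ and 2 mM CaCl₂, 60 min at 25°C. Non-specific binding was taken with […]. Result is % displacement, run in duplicate or triplicate.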", "units": {"inhibition": "%"}, "values": [
      {"molecule": "COc1ccc(S(=O)(=O)c2cnc3ccc(Cl)cc3c2N2CCC(C)CC2)cc1OC", "inhibition": 61},
      {"molecule": "COc1ccc(S(=O)(=O)c2cnc3ccc(F)cc3c2N2CCC(C)CC2)cc1Cl", "inhibition": 82},
      {"molecule": "COc1ccc2ncc(S(=O)(=O)c3ccccc3)c(N3CCC(C)CC3)c2c1", "inhibition": 64},
      {"molecule": "COc1ccc(S(=O)(=O)c2cnc3cc(F)ccc3c2N2CCOCC2)cc1OC", "inhibition": 5},
      {"molecule": "N#Cc1cccc(S(=O)(=O)c2cnc3cc(Cl)ccc3c2N2CCOCC2)c1", "inhibition": 73},
      {"molecule": "CC1CCN(c2c(S(=O)(=O)c3ccccc3)cnc3c(F)cccc23)CC1", "inhibition": 13},
      {"molecule": "COc1ccc2ncc(S(=O)(=O)c3cccc(Cl)c3)c(N3CCOCC3)c2c1", "inhibition": 12},
      {"molecule": "CC1CCN(c2c(S(=O)(=O)c3cc(F)cc(F)c3)cnc3c(F)cccc23)CC1", "inhibition": 9},
      {"molecule": "O=S(=O)(c1ccc(F)cc1)c1cnc2cc(Cl)ccc2c1N1CCOCC1", "inhibition": 14},
      {"molecule": "COc1ccc(S(=O)(=O)c2cnc3cc(Cl)ccc3c2N2CCOCC2)cc1OC", "inhibition": 4},
      {"molecule": "O=S(=O)(c1ccc(F)c(F)c1)c1cnc2cc(Cl)ccc2c1N1CCOCC1", "inhibition": 49},
      {"molecule": "COc1cccc(S(=O)(=O)c2cnc3ccc(F)cc3c2N2CCOCC2)c1", "inhibition": 41},
      {"molecule": "COc1ccc2ncc(S(=O)(=O)c3cccc(C#N)c3)c(N3CCOCC3)c2c1", "inhibition": 20},
      {"molecule": "Cc1ccc(S(=O)(=O)c2cnc3cc(F)ccc3c2N2CCOCC2)cc1F", "inhibition": 51},
      {"molecule": "COc1ccc2ncc(S(=O)(=O)c3ccc(OC)c(OC)c3)c(N3CCC(C)CC3)c2c1", "inhibition": -3},
      {"molecule": "O=S(=O)(c1ccc(F)c(Cl)c1)c1cnc2c(F)cccc2c1N1CCOCC1", "inhibition": 83},
      {"molecule": "N#Cc1cccc(S(=O)(=O)c2cnc3cc(F)ccc3c2N2CCOCC2)c1", "inhibition": "71 to 71.4"},
      {"molecule": "Cc1ccc(S(=O)(=O)c2cnc3cc(Cl)ccc3c2N2CCOCC2)cc1", "inhibition": 12},
      {"molecule": "COc1ccc2ncc(S(=O)(=O)c3ccc(Cl)c(Cl)c3)c(N3CCC(C)CC3)c2c1", "inhibition": 87},
      {"molecule": "O=S(=O)(c1ccc(F)cc1)c1cnc2cc(F)ccc2c1N1CCSCC1", "inhibition": 62.7},
      {"molecule": "COc1ccc(S(=O)(=O)c2cnc3cc(Cl)ccc3c2N2CCC(C)CC2)cc1OC", "inhibition": 93},
      {"molecule": "COc1ccc(S(=O)(=O)c2cnc3ccc(F)cc3c2N2CCC(C)CC2)cc1OC", "inhibition": 54},
      {"molecule": "N#Cc1ccc(S(=O)(=O)c2cnc3ccc(Cl)cc3c2N2CCOCC2)cc1", "inhibition": 4},
      {"molecule": "CC1CCN(c2c(S(=O)(=O)c3cccc(C#N)c3)cnc3cc(Cl)ccc23)CC1", "inhibition": 94},
      {"molecule": "Cc1cc(C)cc(S(=O)(=O)c2cnc3cc(Cl)ccc3c2N2CCOCC2)c1", "inhibition": 24},
      {"molecule": "CC1CCN(c2c(S(=O)(=O)c3ccc(F)c(Cl)c3)cnc3ccc(F)cc23)CC1", "inhibition": 95},
      {"molecule": "Cc1ccc2ncc(S(=O)(=O)c3ccc(F)c(F)c3)c(N3CCOCC3)c2c1", "inhibition": 24},
      {"molecule": "COc1ccc2ncc(S(=O)(=O)c3cccc(C#N)c3)c(N3CCC(C)CC3)c2c1", "inhibition": 90},
      {"molecule": "CC1CCN(c2c(S(=O)(=O)c3ccccc3)cnc3cc(Cl)ccc23)CC1", "inhibition": 93},
      {"molecule": "O=S(=O)(c1ccc(Cl)cc1)c1cnc2ccc(F)cc2c1N1CCOCC1", "inhibition": 78},
      {"molecule": "COc1cccc(S(=O)(=O)c2cnc3ccc(C)cc3c2N2CCC(C)CC2)c1", "inhibition": 96},
      {"molecule": "CC1CCN(c2c(S(=O)(=O)c3ccc(F)c(F)c3)cnc3cc(F)ccc23)CC1", "inhibition": 94},
      {"molecule": "Cc1ccc(S(=O)(=O)c2cnc3cc(F)ccc3c2N2CCC(C)CC2)cc1C", "inhibition": 90},
      {"molecule": "Cc1ccc(S(=O)(=O)c2cnc3ccc(Cl)cc3c2N2CCOCC2)cc1C", "inhibition": 90},
      {"molecule": "Cc1ccc(S(=O)(=O)c2cnc3cc(Cl)ccc3c2N2CCC(C)CC2)cc1Cl", "inhibition": 89},
      {"molecule": "Cc1ccc2ncc(S(=O)(=O)c3cccc(C#N)c3)c(N3CCC(C)CC3)c2c1", "inhibition": 52},
      {"molecule": "O=S(=O)(c1cccc(F)c1)c1cnc2ccc(Cl)cc2c1N1CCOCC1", "inhibition": 0},
      {"molecule": "CC1CCN(c2c(S(=O)(=O)c3cccc(C#N)c3)cnc3cc(F)ccc23)CC1", "inhibition": "92 to 92.4"},
      {"molecule": "COc1cccc(S(=O)(=O)c2cnc3ccc(OC)cc3c2N2CCOCC2)c1", "inhibition": 20},
      {"molecule": "O=S(=O)(c1ccccc1)c1cnc2cc(F)ccc2c1N1CCOCC1", "inhibition": 4}
    ]}
  ]
}
